Reference: ChEMBL document CHEMBL3763017, “Synthesis and evaluation of dual antiplatelet activity of bispidine derivatives of N-substituted pyroglutamic acids” (Eur J Med Chem, 2016)
Active and inactive are the calls of the source. The rule behind the calls is not given here.

Columns and labels:
Mus musculus [1] = assay: Antithrombotic activity in Swiss albino mouse assessed as protection against collagen-epinephrine induced pulmonary thromboembolism at 30 umol/kg, po after 1 hr; format: functional
Summary of the method: (§1)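 Male Swiss albino mice (18–22 g) dosed orally in 0.5% carboxymethyl cellulose 1, 2, 4, 6, 12 or 24 h before challenge. Collagen (150 μg/ml) plus adrenaline (50 μg/ml) injected into the tail vein. Dead or hind-limb-paralysed mice counted over 15 min and expressed as % protection. Ten mice per drug group, five for vehicle.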

[2] = Antiplatelet activity in human platelet rich plasma assessed as inhibition of collagen-induced platelet aggregation at 30 uM preincubated for 5 mins followed by collagen stimulation by turbidimetry; format: functional
Summary of the method: (§2)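 Human PRP (1×10^8 platelets/ml) from healthy-donor blood spun at 1000 rpm for 10 min. Pre-treated 5 min with compound or 0.4% DMSO vehicle, then agonist added at 37 °C. Light-transmission aggregometry run at least 5–10 min; % aggregation calculated. Single-point screens at 30 μM, n = 3; mean ± SEM.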

[3] = Antiplatelet activity in human platelet rich plasma assessed as inhibition of U46619-induced platelet aggregation at 30 uM preincubated for 5 mins followed by U46619 stimulation by turbidimetry; format: functional; summary of the method: as §2
Mus musculus [4] = assay: Antithrombotic activity in Swiss albino mouse assessed as protection against collagen-epinephrine induced pulmonary thromboembolism at 170 umol/kg, po measured upto 5 hrs; format: functional; summary of the method: as §1
Mus musculus [5] = assay: Toxicity in Swiss albino mouse assessed as bleeding time at 170 umol/kg, po administered as single dose measured up to 24 hrs (reference value: 3.5 +/- 0.3 mins); format: organism-based; details: in vivo
Mus musculus [6] = assay: Antithrombotic activity in ferric chloride-induced Swiss albino mouse arterial thrombosis model assessed as time to occlusion at 170 umol/kg, po; format: functional, organism-based

Compound	Activity (Mus musculus [1])	inhibition at 30 µM [2]	inhibition at 30 µM [3]	Activity (Mus musculus [4])	Time (Mus musculus [5])	Activity (Mus musculus [6])
O=C([C@@H]1CCC(=O)N1Cc1ccccc1)N1CC2CC(CN(Cc3ccccc3)C2)C1	30%	44%				
Cc1ccc(CN2C(=O)CC[C@H]2C(=O)N2CC3CC(CN(Cc4ccccc4Br)C3)C2)cc1	30%	67%	70%			
Cc1ccc(CN2C(=O)CC[C@H]2C(=O)N2CC3CC(CN(C(=O)c4ccccc4)C3)C2)cc1	40%	20.5%				
O=C([C@@H]1CCC(=O)N1Cc1ccc(Cl)cc1)N1CC2CC(CN(Cc3ccccc3)C2)C1	30%	52%	80%			
CC(=O)Oc1ccccc1C(=O)O [ASPIRIN]				40%	6.6 min	inactive
Cc1ccc(CN2C(=O)CC[C@H]2C(=O)N2CC3CC(CN(Cc4ccc(Br)cc4)C3)C2)cc1	50%	61%	52%			
COc1ccc(CN2C(=O)CC[C@H]2C(=O)N2CC3CC(CN(Cc4ccccc4)C3)C2)cc1	30%	10%				
O=C([C@@H]1CCC(=O)N1Cc1c(Cl)cccc1Cl)N1CC2CC(CN(Cc3ccccc3)C2)C1	40%	68%	85%			
O=C([C@@H]1CCC(=O)N1S(=O)(=O)c1ccccc1)N1CC2CC(CN(Cc3ccccc3)C2)C1	30%	29%				
O=C(c1ccccc1)N1CC2CC(C1)CN(C(=O)[C@@H]1CCC(=O)N1Cc1ccccc1Br)C2	60%	25.6%				
Cc1ccc(CN2C(=O)CC[C@H]2C(=O)N2CC3CC(C2)CN(S(=O)(=O)c2ccc(C)cc2)C3)cc1	40%	37.5%				
CC(C)(C)OC(=O)N1CC2CC(C1)CN(C(=O)[C@@H]1CCC(=O)N1Cc1ccc(Cl)cc1)C2	30%	6%				
